Results published in ChEMBL document CHEMBL1139477, “Synthesis and evaluation of estrogen receptor ligands with bridged oxabicyclic cores containing a diarylethylene motif: estrogen antagonists of unusual structure” (J Med Chem, 2005).
The source made the active and inactive calls. No cut-off for these calls is given here.

Experiments:
[1] = target: T1, Estrogen receptor (Homo sapiens) (UniProt P03372); test: Displacement of [3H]estradiol from human ERalpha relative to estradiol
T1 sequence (whole entry): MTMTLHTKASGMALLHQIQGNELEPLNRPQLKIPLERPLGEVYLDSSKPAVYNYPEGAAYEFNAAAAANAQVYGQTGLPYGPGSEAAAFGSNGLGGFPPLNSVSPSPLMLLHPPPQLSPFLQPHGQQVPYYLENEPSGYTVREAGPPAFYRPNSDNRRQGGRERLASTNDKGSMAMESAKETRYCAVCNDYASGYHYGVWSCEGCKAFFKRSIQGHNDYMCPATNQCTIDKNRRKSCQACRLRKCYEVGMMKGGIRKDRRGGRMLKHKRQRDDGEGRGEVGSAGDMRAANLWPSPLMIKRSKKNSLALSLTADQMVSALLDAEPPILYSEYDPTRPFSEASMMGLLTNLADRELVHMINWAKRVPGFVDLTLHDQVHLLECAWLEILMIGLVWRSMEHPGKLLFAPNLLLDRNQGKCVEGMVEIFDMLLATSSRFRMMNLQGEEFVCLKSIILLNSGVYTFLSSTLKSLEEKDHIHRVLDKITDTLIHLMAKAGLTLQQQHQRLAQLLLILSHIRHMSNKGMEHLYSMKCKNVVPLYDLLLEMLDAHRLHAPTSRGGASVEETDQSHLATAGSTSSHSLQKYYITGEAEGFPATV

[2] = target: Estrogen receptor beta (Homo sapiens) (UniProt Q92731); test: Displacement of [3H]estradiol from human ERbeta relative to estradiol
[3] = target: Estrogen receptor (Homo sapiens) (UniProt Q92731+P03372); test: Ratio of RBA for human estrogen receptor alpha to RBA for human estrogen receptor beta; assay type: protein assay
[4] = target: T1, Estrogen receptor (Homo sapiens); test: Activity at ERalpha in human HEC1 cells assessed as antagonism of estradiol-activated transcription activation relative to estradiol; assay type: functional, cell-based; conditions: HEC-1
How it was run: (§1)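 HEC-1 cells kept in phenol red MEM with 5% calf serum plus 5% fetal calf serum, then plated in phenol red-free Improved MEM with 5% charcoal dextran-treated calf serum. Lipofectin transfection for 5 h at 37 °C with full-length human ERα or ERβ vector, 2ERE-pS2-Luc and pCMV β-galactosidase control. Ligand, 10^-8 to 10^-5 M, given with 1 nM estradiol for 24 h. Luciferase read, as percent of 10^-9 M estradiol alone. Two or more experiments.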

[5] = target: Estrogen receptor beta (Homo sapiens) (UniProt Q92731); test: Activity at ERbeta in human HEC1 cells assessed as antagonism of estradiol-activated transcription activation relative to estradiol; assay type: functional, cell-based; conditions: HEC-1; how it was run: as §1

Sequence of Estrogen receptor (Homo sapiens) (UniProt Q92731+P03372) (Q92731 whole entry, looked up, one chain of several): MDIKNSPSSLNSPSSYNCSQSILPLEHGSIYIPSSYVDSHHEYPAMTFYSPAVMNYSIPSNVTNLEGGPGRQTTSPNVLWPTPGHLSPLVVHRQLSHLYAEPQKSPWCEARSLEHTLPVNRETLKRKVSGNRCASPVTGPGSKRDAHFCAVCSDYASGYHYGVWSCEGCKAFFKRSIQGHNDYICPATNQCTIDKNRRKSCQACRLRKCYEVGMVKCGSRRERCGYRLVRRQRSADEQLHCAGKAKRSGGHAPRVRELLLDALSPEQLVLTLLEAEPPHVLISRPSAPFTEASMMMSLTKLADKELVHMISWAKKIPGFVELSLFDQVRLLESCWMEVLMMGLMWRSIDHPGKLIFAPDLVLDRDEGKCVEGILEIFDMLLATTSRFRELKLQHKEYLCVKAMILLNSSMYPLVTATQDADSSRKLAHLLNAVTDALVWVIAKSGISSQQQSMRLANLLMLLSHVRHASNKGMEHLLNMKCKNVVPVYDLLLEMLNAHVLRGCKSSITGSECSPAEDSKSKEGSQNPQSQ
Sequence of Estrogen receptor beta (Homo sapiens) (Q92731 whole entry): as the sequence (Q92731 whole entry, looked up, one chain of several) above

Work on `O=S(=O)(Oc1ccc(O)cc1)[C@H]1CC2OC1C(c1ccccc1)=C2c1ccccc1` (stereo in doubt; endo) yielded an RBA [1] of 0.025%, an RBA [2] of 0.029% and a Ratio [3] of 0.86.
`CCOC(=O)C1C2OC(C(c3ccc(O)cc3)=C2c2ccc(O)cc2)C1C(=O)OCC` (configuration not stated) was tested, and the RBA [1] was 0.021%, the RBA [2] was 0.036% and the Ratio [3] was 0.58.
`O=S(=O)(c1ccccc1)C1CC2OC1C(c1ccc(O)cc1)=C2c1ccc(O)cc1` (configuration not stated) showed an RBA [1] of 0.64%, an RBA [2] of 0.059% and a Ratio [3] of 11. For the same compound, the Activity [4] was “Active” and the Activity [5] was “Active”.
With `O=S(=O)(c1ccccc1)C1CC2OC1C(c1ccccc1)=C2c1ccccc1` (configuration not stated) the RBA [1] was 0.008%, the RBA [2] was 0.013% and the Ratio [3] was 0.62.
Work on `O=S(=O)(Oc1ccccc1)[C@H]1CC2OC1C(c1ccc(O)cc1)=C2c1ccc(O)cc1` (stereo in doubt; endo) yielded an RBA [1] of 4.1%.
For `O=S(=O)(Oc1ccccc1)C1CC2OC1C(c1ccccc1)=C2c1ccccc1` (configuration not stated), the RBA [1] was 0.068%, the RBA [2] was 0.12% and the Ratio [3] was 0.57.
Work on `CCS(=O)(=O)C1CC2OC1C(c1ccc(O)cc1)=C2c1ccc(O)cc1` (configuration not stated) yielded an RBA [1] of 0.1%, an RBA [2] of 0.077% and a Ratio [3] of 1.3.
Compound `O=C1OC(=O)C2C3OC(C(c4ccccc4)=C3c3ccccc3)C12` (configuration not stated) has an RBA [1] of 0.014%, an RBA [2] of 0.02% and a Ratio [3] of 0.7.
With `O=S(=O)(Oc1ccc(O)cc1)[C@H]1CC2OC1C(c1ccccc1)=C2c1ccccc1` (stereo in doubt; exo) the RBA [1] was 0.022%, the RBA [2] was 0.027% and the Ratio [3] was 0.82.
`COc1ccc(C2=C(c3ccc(O)cc3)C3CC(S(=O)(=O)c4ccccc4)C2O3)cc1` (configuration not stated) was tested, and the RBA [1] was 0.068%, the RBA [2] was 0.066% and the Ratio [3] was 1.
`COc1ccc(OS(=O)(=O)C2CC3OC2C(c2ccc(O)cc2)=C3c2ccc(O)cc2)cc1` (configuration not stated) was tested, and the RBA [1] was 0.32%, the RBA [2] was 0.1% and the Ratio [3] was 3.3.
`O=C1C2C3OC(C(c4ccc(O)cc4)=C3c3ccc(O)cc3)C2C(=O)N1c1ccccc1` (configuration not stated) showed an RBA [1] of 0.013%, an RBA [2] of 0.017% and a Ratio [3] of 0.77.
In the case of `COc1ccc(C2=C(c3ccc(O)cc3)C3CC(S(=O)(=O)Oc4ccccc4)C2O3)cc1` (configuration not stated), the RBA [1] is reported as 0.98%, the RBA [2] is reported as 0.11% and the Ratio [3] is reported as 8.9.
`O=S(=O)(c1ccccc1)C1CC2OC1C(c1cccc(O)c1)=C2c1ccc(O)cc1` (configuration not stated) gave an RBA [1] of 0.069%, an RBA [2] of 0.037% and a Ratio [3] of 1.9.
In the case of `O=S(=O)(Oc1ccc(O)cc1)C1CC2OC1C(c1ccc(O)cc1)=C2c1ccc(O)cc1` (configuration not stated), the RBA [1] is reported as 2.2%, the RBA [2] is reported as 0.16% and the Ratio [3] is reported as 14.
With `O=S(=O)(Oc1ccccc1)[C@H]1CC2OC1C(c1ccc(O)cc1)=C2c1ccc(O)cc1` (stereo in doubt; exo) the Activity [4] was “Active” and the Activity [5] was “Active”.
`COC(=O)C1=C(c2ccc(O)cc2)C2OC1C(c1ccccc1)=C2c1ccccc1` (configuration not stated) was tested, and the RBA [1] was 0.012%, the RBA [2] was 0.031% and the Ratio [3] was 0.39.
In the case of `COC(=O)C1=C(c2ccccc2)C2OC1C(c1ccccc1)=C2c1ccccc1` (configuration not stated), the RBA [1] is reported as 0.007%, the RBA [2] is reported as 0.024% and the Ratio [3] is reported as 0.29.
Compound `CN1C(=O)C2C3OC(C(c4ccc(O)cc4)=C3c3ccc(O)cc3)C2C1=O` (configuration not stated) has an RBA [1] of 0.02%, an RBA [2] of 0.025% and a Ratio [3] of 0.8.
`O=S(=O)(Oc1ccccc1)C1CC2OC1C(c1cccc(O)c1)=C2c1ccc(O)cc1` (configuration not stated) was tested, and the RBA [1] was 0.9%, the RBA [2] was 0.21% and the Ratio [3] was 4.3.
`COC(=O)C1=C(C(=O)OC)C2OC1C(c1ccc(O)cc1)=C2c1ccc(O)cc1` gave an RBA [1] of 0.009%, an RBA [2] of 0.006% and a Ratio [3] of 1.5.
